By Ki is commonly meant a measure of affinity in units of concentration, obtained from inhibition or displacement.

Results on nine molecules are retold here after ChEMBL document CHEMBL4368889, “Synthesis and evaluation of novel purple acid phosphatase inhibitors” (Medchemcomm, 2019).

The target of assay [1] is T1, Fe(3+)-Zn(2+) purple acid phosphatase (Phaseolus vulgaris, UniProt P80366).
T1 sequence (P80366 whole entry): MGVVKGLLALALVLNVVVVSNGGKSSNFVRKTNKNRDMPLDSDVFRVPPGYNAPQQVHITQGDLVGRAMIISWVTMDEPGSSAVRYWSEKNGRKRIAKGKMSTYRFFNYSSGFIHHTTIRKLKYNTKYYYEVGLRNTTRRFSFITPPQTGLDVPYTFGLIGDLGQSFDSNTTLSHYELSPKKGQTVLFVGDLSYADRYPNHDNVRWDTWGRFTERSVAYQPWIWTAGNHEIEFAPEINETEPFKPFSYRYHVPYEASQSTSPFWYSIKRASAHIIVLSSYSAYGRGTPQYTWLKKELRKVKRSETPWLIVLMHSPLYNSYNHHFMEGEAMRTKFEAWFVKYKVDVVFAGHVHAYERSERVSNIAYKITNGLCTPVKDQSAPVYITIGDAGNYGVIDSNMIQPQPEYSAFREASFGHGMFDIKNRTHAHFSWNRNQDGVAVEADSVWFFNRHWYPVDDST
Put plainly: Inhibition of red kidney bean PAP. In short, it runs like this:
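PAP purified from Phaseolus vulgaris beans, used at 7.4 nM in 0.1 M sodium acetate pH 4.9 with 25% DMSO at 25 °C. pNPP substrate at 1, 3, 5, 7.5, 10 and 12.5 mM, inhibitor 50–300 μM. Product formation read at 405 nm. Kic and Kiuc came from a non-linear regression to the general inhibition equation.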

Assay [2] can be described thus: Inhibition of pig PAP. Further details: species or system Sus scrofa.
Assay [3] addresses T2, Fe(3+)-Zn(2+) purple acid phosphatase (Phaseolus vulgaris) (UniProt P80366).
T2 sequence (whole entry): T1 sequence (P80366 whole entry)
Description: Competitive inhibition of red kidney bean PAP using pNPP as substrate by UV-vis spectrophotometric analysis. In outline:
(§1)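 Red kidney bean (Phaseolus vulgaris) PAP purified from the beans and used at 7.4 nM. Assays ran at pH 4.9 in 0.1 M sodium acetate with 25% DMSO, at 25 °C. Substrate was pNPP at 1, 3, 5, 7.5, 10 and 12.5 mM, with inhibitor at 50–300 μM. Product formation was read at 405 nm. Kic and Kiuc came from non-linear regression to the general inhibition equation.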

For another assay, the species on record is Sus scrofa. Put plainly: Uncompetitive inhibition of fully reduced pig PAP using pNPP as substrate by UV-vis spectrophotometric analysis. In outline: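 Pig PAP purified from the uterine fluid of a pregnant sow. Assays ran at pH 4.9 in 0.1 M sodium acetate with 25% DMSO, at 25 °C. pNPP was 1–12.5 mM (six levels) and inhibitor 50–300 μM. Rates were read at 405 nm. Kiuc came from a general inhibition equation fit.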

In assay [4] the target is T2, Fe(3+)-Zn(2+) purple acid phosphatase (Phaseolus vulgaris). Put plainly: Uncompetitive inhibition of red kidney bean PAP using pNPP as substrate by UV-vis spectrophotometric analysis. In short, it runs like this:
as §1

With `O=P(O)(O)O` [PHOSPHORIC ACID], the inhibitory constant (Ki) in assay [1] and in assay [2] was 2000 µM throughout. With `O=C(O)c1cn(Cc2ccccc2Cl)nn1`, the Kic in assay [3] came to 438 µM. In the assay listed under Sus scrofa, this molecule showed a Kiuc of 276 µM. Consider `CC(=O)c1sc(C)nc1-c1ccc(C)cc1`, for which the figures for the Ki in assay [1] and in assay [2] were 340 µM and 42 µM, respectively. In the assay filed under Sus scrofa, `COc1ccc(Cn2cc(C(=O)O)nn2)cc1` registered a Kiuc of 48 µM. `Cc1ccc(Cn2cc(C(=O)O)nn2)cc1`: the Kic in assay [3] was 951 µM. In the assay filed under Sus scrofa, this molecule showed a Kiuc of 76 µM. For VANADATE ION, the inhibition constant (Ki) in assay [1] worked out at 30 µM; in assay [2] it was 40 µM. Turning to `O=C(O)c1cn(Cc2ccc(Cl)cc2)nn1`, the Kic in assay [3] came to 1070 µM. Also, in the assay filed under Sus scrofa, the Kiuc came to 103 µM.

As to `O=C(O)c1cn(Cc2cccc3ccccc23)nn1`, the Kic in assay [3] was determined as 2280 µM. The molecule also gave a Kiuc in the assay filed under Sus scrofa of 184 µM. As to `O=C(O)c1cn(Cc2ccccc2)nn1`, the Kiuc came out at 23 µM in the assay filed under Sus scrofa and 963 µM in assay [4].
